Test [1] in a line: reducers of endogenous Her2 protein level, primary screen, SKBR3 breast tumor cells, AlphaScreen, ATP viability (AID 461;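 active = Her2 level under about 52% in both replicate screens, with viability over 70% of control, limit read from the data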;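 for Her2 level: lower value means less Her2 protein in the cells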;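 for viability: percent of carrier control wells set as 100% viability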). Conditions: 18-24 h, measured here: SKBR3 viability, ATP luminescence, at 10 µM. Background: Alpha assays give light when donor and acceptor beads are brought close together.
The target of test [2] is Receptor tyrosine-protein kinase erbB-2 (Homo sapiens) (UniProt P04626). The description is as above. Conditions: 18-24 h, at 10 µM, stronger effect = lower value.
Chain of Receptor tyrosine-protein kinase erbB-2 (Homo sapiens) (P04626 whole entry, looked up): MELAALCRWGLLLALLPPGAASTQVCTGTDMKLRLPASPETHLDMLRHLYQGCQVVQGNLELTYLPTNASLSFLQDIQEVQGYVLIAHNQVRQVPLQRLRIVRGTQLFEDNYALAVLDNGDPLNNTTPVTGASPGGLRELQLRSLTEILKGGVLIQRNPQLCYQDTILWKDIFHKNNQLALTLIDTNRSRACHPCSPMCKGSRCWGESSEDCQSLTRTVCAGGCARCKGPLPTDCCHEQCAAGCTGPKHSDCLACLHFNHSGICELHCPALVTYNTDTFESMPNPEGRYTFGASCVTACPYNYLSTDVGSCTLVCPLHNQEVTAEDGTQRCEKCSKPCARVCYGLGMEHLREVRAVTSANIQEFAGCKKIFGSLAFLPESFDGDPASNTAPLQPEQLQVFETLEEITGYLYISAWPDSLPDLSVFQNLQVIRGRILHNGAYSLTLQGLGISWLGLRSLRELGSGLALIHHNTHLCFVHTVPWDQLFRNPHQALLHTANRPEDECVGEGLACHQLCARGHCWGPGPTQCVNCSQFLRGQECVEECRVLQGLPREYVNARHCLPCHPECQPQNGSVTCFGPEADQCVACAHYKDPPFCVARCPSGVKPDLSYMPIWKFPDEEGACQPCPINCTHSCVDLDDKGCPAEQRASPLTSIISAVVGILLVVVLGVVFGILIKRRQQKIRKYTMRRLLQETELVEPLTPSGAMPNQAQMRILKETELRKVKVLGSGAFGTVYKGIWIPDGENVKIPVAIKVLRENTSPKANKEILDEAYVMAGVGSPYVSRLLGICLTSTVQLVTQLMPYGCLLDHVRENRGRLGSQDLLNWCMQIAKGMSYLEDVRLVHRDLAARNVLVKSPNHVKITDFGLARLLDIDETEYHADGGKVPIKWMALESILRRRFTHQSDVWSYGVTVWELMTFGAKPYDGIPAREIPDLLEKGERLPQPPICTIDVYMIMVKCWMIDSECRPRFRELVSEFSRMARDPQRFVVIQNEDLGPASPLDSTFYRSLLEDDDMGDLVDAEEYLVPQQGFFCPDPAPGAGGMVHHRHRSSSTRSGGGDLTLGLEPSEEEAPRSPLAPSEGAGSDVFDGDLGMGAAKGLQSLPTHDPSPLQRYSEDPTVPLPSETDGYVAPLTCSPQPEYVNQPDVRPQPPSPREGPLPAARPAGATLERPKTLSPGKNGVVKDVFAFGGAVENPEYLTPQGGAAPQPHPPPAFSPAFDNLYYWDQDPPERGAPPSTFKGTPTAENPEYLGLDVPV
The nature of test [3]: SK-BR-3 cell growth inhibitors, pilot screen, 24 h, human (AID 572;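 active = viability at or below 10% of carrier control in both of two separate runs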;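 note: compound exposure lasted between 18 and 24 h rather than exactly 24 h; 100% = carrier-treated control wells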). The following applies: SK-BR-3 viability, CellTiter-Glo luminescence, at 10 µM, stronger effect = lower value.
Test [4] in a line: HUVEC growth inhibition – cell-based, human, primary screen (AID 575;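 active = viability at or below 30% in both replicate assays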;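 note: 100% = median of untreated cell wells with 0.1% DMSO on each plate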). The following applies: HUVEC proliferation, CellTiter-Glo luminescence, 72 h; at 10 µM; stronger effect = lower value. Put shortly:
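system = HUVEC primary cells | amount = 1250 cells/well | buffer or medium = supplemented EBM, 2% fetal bovine serum | dosing = single-point 10 µM, DMSO 0.1% final | times = 72 h compound incubation | detection = CTG luminescence | read-out = % viability relative to median vehicle-well signal on each plate | control set = vehicle and MePR control wells | format = collagen-coated 384-well format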
(ATP-based viability assays read luminescence as a measure of living cells.)

Test [5] in a line: growth inhibitors of H69AR lung tumor, primary screen, human, duplicate replicates (AID 580).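 Note: 100% = mean luminescence of untreated wells and 0% = no signal.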 The following applies: H69AR lung tumor cells viability, ATP luminescence, 72 h; at 10 µM; stronger effect = lower value.
Test [6] can be described thus: reversal of MRP1-mediated doxorubicin resistance, pilot screen, H69AR cells, doxorubicin co-treatment (AID 601;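 active = viability loss from added drug above about 55%, and viability with drug at most 40%, in both replicates, limit read from the data, passing the limit was not always enough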). Conditions: CellTiter-Glo, 72 h, at 10 µM; for differential viability (reversal): stronger effect = higher value.
Test [7] can be described thus: 384-well plate pilot, post-Golgi transport modulator project, inhibition of yeast transport mutant growth (AID 636; in the data active = inhibition above about 31%). Conditions: absorbance 615 nm, about 18 h, stronger effect = higher value.
Test [8] can be described thus: growth suppression of yeast trafficking mutant, preliminary HTS, modulators of trafficking downstream of Golgi apparatus project, 1536-format plate, OD 615 nm (AID 637; in the data active = inhibition above about 30%). Conditions: yeast transport mutant growth, absorbance 615 nm, 18 h; stronger effect = higher value.
[9] abbreviates: H69AR cells + 2 uM doxorubicin, measured here: viability with 2 uM doxorubicin, stronger effect = lower value.
Where [10] appears, read: H69AR cells, compound alone cytotoxicity.

16 compounds from PubChem BioAssay can be followed below.

Activity calls are given as the source filed them.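 Rule for the calls, unless noted: active = viability at or under a set limit in both replicates, limit being median viability minus 3 SD (cut at about 48% in these data, passing the limit was not always enough); inconclusive = at or under the limit in just one replicate; inactive = at or above the limit in both replicates.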

With `Cc1ccc(NC(=O)C2CCCN(S(=O)(=O)c3cnc[nH]3)C2)c(Br)c1` (stereo not given), the viability in test [1] was 88.5%; in test [3], 88.5% (inactive); in test [4] it was 88.1% (inactive); in test [5], 101% (inactive); in test [6] (setting [9]) it was 93.3%; in test [6] (setting [10]) it was 101%. Further, the Her2 level in test [2] is 92% (inactive). In addition, the differential viability (reversal) in test [6] (H69AR cells + 2 uM doxorubicin) is 8.17% (inactive). Further, the inhibition in test [7] was -0.93% (inactive); in test [8] it was -1.97% (inactive).
As for `O=C(OCC(=O)N1CCCC1)c1ccccc1OCc1ccccc1`, the viability in test [1] is 96%; in test [3] it was 96% (inactive); in test [4], 73.2% (inactive); in test [5], 99.4% (inactive); in test [6] (setting [9]), 88.3%; in test [6] (setting [10]), 99.4%. Moreover, the Her2 level in test [2] was 79.5% (inactive). Besides, in test [6] (H69AR cells + 2 uM doxorubicin), the differential viability (reversal) was 11.1% (inactive). Also, the inhibition was -7.7% (inactive) in test [7] and 1.31% (inactive) in test [8].
As for `COc1ccc(-n2c(COc3ccccc3)nnc2SCc2ccc(C#N)cc2)cc1`, the viability in test [1] is 88%; in test [3] it was 88% (inactive); in test [4], 81% (inactive); in test [5], 76.4% (inactive); in test [6] (setting [9]), 54.1%; in test [6] (setting [10]) it was 76.4%. Besides, in test [2], the Her2 level was 93% (inactive). Moreover, the differential viability (reversal) in test [6] (H69AR cells + 2 uM doxorubicin) was 22.4% (inactive). Moreover, the figures for the inhibition in test [7] and in test [8] were 0% (inactive) and -7.82% (inactive), respectively.
Take `CC1CCCC(C)N1C(=O)COC(=O)c1ccc[nH]c1=O` (stereo not given): the viability in test [1] was 102%; in test [3] it was 102% (inactive); in test [4], 95.9% (inactive); in test [5], 97.7% (inactive); in test [6] (setting [9]) it was 103%; in test [6] (setting [10]), 97.7%. For the same compound, the Her2 level in test [2] is 86% (inactive). Moreover, in test [6] (H69AR cells + 2 uM doxorubicin), the differential viability (reversal) is -5.21% (inactive). In addition, the inhibition in test [7] is -4.49% (inactive); in test [8] it was 1.67% (inactive).
`COc1cc(Br)cc(CN2CCN(C/C=C/c3ccccc3)CC2)c1O`: the viability in test [1] is 81%; in test [3], 81% (inactive); in test [4] it was 79.5% (inactive); in test [5], 93.2% (inactive); in test [6] (setting [9]), 86%; in test [6] (setting [10]), 93.2%. Moreover, the Her2 level in test [2] is 93.5% (inactive). For the same compound, the differential viability (reversal) in test [6] (H69AR cells + 2 uM doxorubicin) was 7.21% (inactive). In addition, the inhibition is 0.93% (inactive) in test [7] and 11.3% (inactive) in test [8].
On to `CCN(CCO)C1CC(=O)N(c2ccccc2C)C1=O` (stereo not given), for which the viability was 95% in test [1]; 95% (inactive) in test [3]; 105% (inactive) in test [4]; 101% (inactive) in test [5]; 76.7% in test [6] (setting [9]); 101% in test [6] (setting [10]). In test [2], the Her2 level is 93.5% (inactive). Also, the differential viability (reversal) in test [6] (H69AR cells + 2 uM doxorubicin) is 24.2% (inactive). Also, the inhibition in test [7] was -9.46% (inactive); in test [8], -2% (inactive).
In the case of `CCS(=O)(=O)c1nc2ccccc2n1CC(=O)N1CCCCC1`, the viability was 88.5% in test [1]; 88.5% (inactive) in test [3]; 96.7% (inactive) in test [4]; 80.4% (inactive) in test [5]; 76.8% in test [6] (setting [9]); 80.4% in test [6] (setting [10]). Moreover, in test [2], the Her2 level was 82.5% (inactive). In addition, in test [6] (H69AR cells + 2 uM doxorubicin), the differential viability (reversal) is 3.6% (inactive). Moreover, the inhibition is -3.42% (inactive) in test [7] and 0.79% (inactive) in test [8].
For `c1ccc(-c2noc(C3CCCCC3)n2)nc1`, the viability in test [1] was 91%; in test [3] it was 91% (inactive); in test [4], 114% (inactive); in test [5], 102% (inactive); in test [6] (setting [9]), 90.4%; in test [6] (setting [10]) it was 102%. The Her2 level in test [2] was 96.5% (inactive). Also, in test [6] (H69AR cells + 2 uM doxorubicin), the differential viability (reversal) is 11.2% (inactive). For the same compound, the inhibition is 0.82% (inactive) in test [7] and -2.7% (inactive) in test [8].
In the case of `C=COC(=O)CSc1snc(SCC(=O)OC)c1C#N`, the viability in test [1] is 85.5%; in test [3], 85.5% (inactive); in test [4], 66.2% (inactive); in test [5], 98.9% (inactive); in test [6] (setting [9]), 95.9%; in test [6] (setting [10]), 98.9%. In test [2], the Her2 level is 92.5% (inactive). The differential viability (reversal) in test [6] (H69AR cells + 2 uM doxorubicin) is 3.02% (inactive). For the same compound, the inhibition was -5.89% (inactive) in test [7] and 6.98% (inactive) in test [8].
Consider `CC(=O)OCC1OC(c2ccccc2)C(OC(C)=O)C(OC(C)=O)C1OC(C)=O` (stereo not given), for which the viability in test [1] is 90%; in test [3], 90% (inactive); in test [4] it was 108% (inactive); in test [5], 98.8% (inactive); in test [6] (setting [9]) it was 101%; in test [6] (setting [10]), 98.8%. Moreover, the Her2 level in test [2] was 94.5% (inactive). In addition, in test [6] (H69AR cells + 2 uM doxorubicin), the differential viability (reversal) is -1.94% (inactive). Also, the inhibition in test [7] was -3.21% (inactive); in test [8] it was -3.83% (inactive).
As to `Cc1cc(-c2ccccc2)nc2cc(C(=O)NCCCn3ccnc3)nn12`, the viability was 104% in test [1]; 104% (inactive) in test [3]; 98.8% (inactive) in test [4]; 88.2% (inactive) in test [5]; 79.3% in test [6] (setting [9]); 88.2% in test [6] (setting [10]). Also, the Her2 level in test [2] was 103% (inactive). Besides, in test [6] (H69AR cells + 2 uM doxorubicin), the differential viability (reversal) is 8.86% (inactive). Besides, the inhibition in test [7] is -6.13% (inactive); in test [8], -1.45% (inactive).
Take `CC(=O)NC1(c2nnnn2CCOC(=O)Nc2ccc(Cl)cc2)CCCCC1`: the viability in test [1] was 112%; in test [3], 112% (inactive); in test [4] it was 98.5% (inactive); in test [5], 98.5% (inactive); in test [6] (setting [9]), 85.4%; in test [6] (setting [10]) it was 98.5%. The Her2 level in test [2] is 89% (inactive). In addition, the differential viability (reversal) in test [6] (H69AR cells + 2 uM doxorubicin) was 13% (inactive). Also, the inhibition is -3.29% (inactive) in test [7] and 8.69% (inactive) in test [8].
For `Cn1c(=O)n(CC(=O)OCc2ccccc2)c(=O)c2c1nc1n2CCCN1C1CCCCC1`, the viability is 81% in test [1]; 81% (inactive) in test [3]; 96.4% (inactive) in test [4]; 78.7% (inactive) in test [5]; 45.9% in test [6] (setting [9]); 78.7% in test [6] (setting [10]). Also, in test [2], the Her2 level was 86% (inactive). Moreover, in test [6] (H69AR cells + 2 uM doxorubicin), the differential viability (reversal) was 32.8% (inactive). For the same compound, the inhibition was -6.35% (inactive) in test [7] and -0.16% (inactive) in test [8].
For the compound `CCc1ccccc1NC(=O)CSc1nc2n[nH]c(C)c2c(=N)n1-c1ccc(OC)cc1`, the viability in test [1] was 98.5%; in test [3], 98.5% (inactive); in test [4], 66.4% (inactive); in test [5] it was 80% (inactive); in test [6] (setting [9]), 82.3%; in test [6] (setting [10]) it was 80%. Further, in test [2], the Her2 level was 77.5% (inactive). In addition, the differential viability (reversal) in test [6] (H69AR cells + 2 uM doxorubicin) was -2.23% (inactive). The inhibition in test [7] was -5.92% (inactive); in test [8], 6.51% (inactive).
Regarding `CC/C(O)=C(/C#N)c1nnc2n1CCCCC2`, the viability in test [1] is 100%; in test [3], 100% (inactive); in test [4] it was 101% (inactive); in test [5], 97.4% (inactive); in test [6] (setting [9]), 86.5%; in test [6] (setting [10]), 97.4%. In addition, in test [2], the Her2 level is 84% (inactive). In addition, in test [6] (H69AR cells + 2 uM doxorubicin), the differential viability (reversal) was 10.8% (inactive). The inhibition in test [7] was -4.68% (inactive); in test [8], -5.71% (inactive).
With `O=C(NCc1ccccc1)C1CCCN1S(=O)(=O)c1cccc2cccnc12` (stereo not given), the viability in test [1] was 94%; in test [3], 94% (inactive); in test [4], 93% (inactive); in test [5] it was 110% (inactive); in test [6] (setting [9]), 94.4%; in test [6] (setting [10]), 110%. Also, the Her2 level in test [2] was 99.5% (inactive). Moreover, the differential viability (reversal) in test [6] (H69AR cells + 2 uM doxorubicin) was 15.6% (inactive). The results for the inhibition in test [7] and in test [8] were -0.53% (inactive) and -0.98% (inactive), respectively.

One may read the viability as a read-out of living cells in per cent, often relative to untreated cells. In general, inhibition refers to the relative decrease from the control value, in per cent.
